Molecules are shown by their SMILES.

The data set can be described thus: Toxicity liver stage against HepG2, at 10uM. Details: test concentration 10 uM, cell line HepG2-A16-CD81EGFP. Type of data set: cell-based. The note with it: human, HepG2-A16-CD81EGFP cells; read-out: INHIBITION
In short, it runs like this: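 Uninfected HepG2-A16-CD81EGFP cells, 3 × 10^3 per well, 1536-well, plated on prespotted compound at 10 μM final, parasite-free screening media added to match infected plates; puromycin 10 μM positive, DMSO 0.5% negative; run in parallel with 48 h PbLuc assay at 37 °C, 5% CO2; viability by CellTiter-Glo luminescence, normalized to controls.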
On to `Cn1nnc2c1CCN(Cc1ccoc1)C2COCc1ccccc1` (stereo unspecified), for which the cytotoxicity at 10 µM was -138%.

As to `Cn1cccc1C(=O)N1CC[C@H]2C[C@@H](c3ccncn3)O[C@@H]2C1`, the cytotoxicity at 10 µM was found to be 0.77%.

`CN(C)C(=O)[C@H]1CCS(=O)(=O)[C@@H]2CN(c3ncccn3)C[C@H]12`: the cytotoxicity at 10 µM was -103%.

Turning to `CCn1cc2c(n1)CN(Cc1sccc1C)CC2COCC1CC1` (stereo unspecified), the cytotoxicity at 10 µM was -57.3%.

For the compound `O=C(O)c1c(-c2ccncc2)ncc2c1CCN(C1CCOC1)C2` (stereo unspecified), the cytotoxicity at 10 µM is 15%.

Turning to `O=C1CC(c2ccc(O)cc2)c2c(c(C(=O)O)cn2-c2ccccc2)N1` (stereo unspecified), the cytotoxicity at 10 µM was -4.99%.

As for `CCn1ccnc1CN1CCN(c2nccc(OC)n2)CC1C` (stereo unspecified), the cytotoxicity at 10 µM was -17.9%.

Consider `COc1cc(NCCCSc2nnc(C)s2)ncn1`, for which the cytotoxicity at 10 µM was found to be 20.6%.

Regarding `CNC(=O)COc1ccc(-c2ccccc2)nc1`, the cytotoxicity at 10 µM was found to be 1.76%.

Consider `Cc1ccc(F)c(C(=O)N2CCC(Nc3ccc(C)nn3)CC2)c1`, for which the cytotoxicity at 10 µM was -3.78%.

As to `COc1ccc(-n2nc(C(C)C)nc2Cn2cncn2)cc1`, the cytotoxicity at 10 µM turned out to be 4.22%.

In the case of `CN(C)C(=O)C1OC2(CCN(C(=O)c3ccoc3)CC2)c2ccccc21` (stereo unspecified), the cytotoxicity at 10 µM is 5.63%.

For `COCCN1C[C@@H](C)[C@@]2(COCCN(C(=O)c3cccs3)C2)C1`, the cytotoxicity at 10 µM is 9.7%.

Turning to `CCn1cc(CN2C[C@@H]3CCCN3C[C@@H]2CCSC)c(C)n1`, the cytotoxicity at 10 µM turned out to be 3.29%.

Take `CC(C)(C)n1ncc2c(=O)n(CC(=O)NCc3ccccc3)cnc21`: the cytotoxicity at 10 µM was 42%.

Take `CN1CC[C@H]2CN(C(=O)COCc3nc4cc(F)ccc4[nH]3)C[C@H]21`: the cytotoxicity at 10 µM was 2.77%.

For `CCc1ccc2nc(NCCCN(CCO)CCO)cc(C)c2c1`, the cytotoxicity at 10 µM was -13.3%.

`O=C(O)[C@@H]1CN(CC2CCC2)C[C@H]1c1ccc(F)cc1`: the cytotoxicity at 10 µM is -3.62%.

As for `Cc1nn(C)cc1CN1CCc2nc3sccc3c(=O)n2CC1`, the cytotoxicity at 10 µM is -1.87%.

For the compound `COc1cc(Br)c(CNc2ccn(CCC(N)=O)n2)cc1OC`, the cytotoxicity at 10 µM was -2.87%.

On to `CCOc1ccc(C#N)cc1NCC(=O)Nc1cc(F)ccc1F`, for which the cytotoxicity at 10 µM is -9.47%.

As for `CSCCN1CCC(NC(=O)c2cccc(C3CCCNC3)c2)CC1` (stereo unspecified), the cytotoxicity at 10 µM came out at 0.49%.

Take `CC(C)C(=O)N1CCC(C2C(=O)Nc3ccccc32)CC1` (stereo unspecified): the cytotoxicity at 10 µM is -1.54%.

For `Cc1nc(-c2cccs2)ccc1C(=O)N1CCN(CC(C)O)CC1` (stereo unspecified), the cytotoxicity at 10 µM is -45.1%.

As to `Cc1cc(C)cc(C(=O)N2CCCN(CC(N)=O)CC2)c1`, the cytotoxicity at 10 µM is -5.65%.

For `CC1CCN(C(=O)c2ccn(COc3ccccc3)n2)CC1`, the cytotoxicity at 10 µM is -0.107%.

As to `CC(C)(C)c1noc(CCCC(=O)N2CCCC(c3ccn[nH]3)C2)n1` (stereo unspecified), the cytotoxicity at 10 µM is -14.2%.

Consider `Cn1cc(-c2nc(CN3CCOC(Cn4cncn4)C3)cs2)cn1` (stereo unspecified), for which the cytotoxicity at 10 µM is -1.41%.

For `COc1ccc(NC(=O)C(c2cccc(F)c2)N2CCOCC2)cc1` (stereo unspecified), the cytotoxicity at 10 µM is 2.42%.

With `CC(O)CNCc1c[nH]nc1-c1cc2ccccc2o1` (stereo unspecified), the cytotoxicity at 10 µM was found to be 0.788%.

Take `CCC[C@H]1CN(S(=O)(=O)c2c(C)noc2C)C[C@@H]1N`: the cytotoxicity at 10 µM was -0.288%.

With `CC(NC(=O)c1ccoc1)C(=O)N(C)Cc1ccc(O)cc1` (stereo unspecified), the cytotoxicity at 10 µM was -3.59%.

On to `Cc1c(NC(=O)N(C)CCCc2cnn(C)c2)cnn1C`, for which the cytotoxicity at 10 µM is -1.23%.

Turning to `CNc1cncc(C2CCCN2Cc2ccccc2OCC(=O)O)n1` (stereo unspecified), the cytotoxicity at 10 µM was -0.105%.

As for `CCCS(=O)(=O)c1ccc(N2CCC(Cc3ccccc3)CC2)nn1`, the cytotoxicity at 10 µM was -7.91%.

As for `Cc1nc2c(c(NCCCN3CCOCC3)n1)CCN(C)C2`, the cytotoxicity at 10 µM came to 8.12%.

As to `Cc1nc(C)c(C(=O)N2CCc3c(C)cccc32)o1`, the cytotoxicity at 10 µM was -2.28%.

As for `Cc1nn(C)c(C)c1CN1CCNCC1`, the cytotoxicity at 10 µM was determined as 4.68%.

In the case of `CN1CCCCC12CCN(C(=O)c1cccn1C)CC2`, the cytotoxicity at 10 µM is 8.22%.

For the compound `COc1ccc(C)nc1NC(=O)CCc1c(C)nn(C)c1C`, the cytotoxicity at 10 µM came out at 0.918%.

On to `Cc1nc(=O)c(CC(=O)N2C[C@@H]3CC[C@H]2CN(C(=O)N(C)C)C3)c(C)[nH]1`, for which the cytotoxicity at 10 µM amounted to 7.6%.

With `CN(Cc1ccccc1NCc1cccnc1)C(=O)c1cccs1`, the cytotoxicity at 10 µM was determined as 0.205%.

For the compound `Cc1noc(C2CCCN(C(=O)c3cccc(Cl)c3)C2)n1` (stereo unspecified), the cytotoxicity at 10 µM is -1.58%.

`Cc1cccnc1CNC(=O)CC1C(=O)NCCN1CC(C)(C)C` (stereo unspecified): the cytotoxicity at 10 µM amounted to 5.48%.

Consider `N#Cc1cccc(N2CCC(CO)(CCOc3ccccc3)CC2)n1`, for which the cytotoxicity at 10 µM is -42.8%.

Regarding `CN(C)c1ncnc2c1CCN(c1cc(C(F)(F)F)ncn1)CC2`, the cytotoxicity at 10 µM is 9.55%.

Turning to `Cc1nn(Cc2ccc(C(=O)NC3CCS(=O)(=O)C3)cc2)c(C)c1Br` (stereo unspecified), the cytotoxicity at 10 µM is -3.71%.

Consider `Cc1cc(=O)[nH]c(SC(C)C(=O)N2CCC(NS(C)(=O)=O)CC2)n1` (stereo unspecified), for which the cytotoxicity at 10 µM was -10.4%.

As for `COCCN1CCC2(C1)c1ccccc1S(=O)(=O)N2Cc1ccccc1` (stereo unspecified), the cytotoxicity at 10 µM was 10.5%.

For the compound `CC(C)(C)NC(=O)[C@@H]1Cc2ccccc2CN1Cc1cccs1`, the cytotoxicity at 10 µM was -2.14%.

On to `COc1ccc(Cl)cc1C(C(=O)O)N(C)Cc1ccon1` (stereo unspecified), for which the cytotoxicity at 10 µM was -5.92%.

In the case of `Cc1cnnn1Cc1nnn2c1CN(Cc1cccs1)CCC2`, the cytotoxicity at 10 µM stood at 8.28%.

In the case of `CC(C)COCC(C)NC(=O)NCc1cccc(-n2cncn2)c1` (stereo unspecified), the cytotoxicity at 10 µM is -0.662%.

As to `O=c1c2sccc2ncn1Cc1cc(C2CC2)[nH]n1`, the cytotoxicity at 10 µM was determined as 0.463%.

Consider `CC(C)NC(=O)[C@@H]1CN(C(=O)C2CC2)C[C@]12Cc1ccccc1C(=O)N2`, for which the cytotoxicity at 10 µM is 1.48%.

As to `CN1CC=C(c2noc(CCC(=O)N3CCOCC3)n2)CC1`, the cytotoxicity at 10 µM was -0.687%.

With `CC(C)Cc1nc(-c2ccnc(N3CCNCC3)n2)no1`, the cytotoxicity at 10 µM was determined as 2.04%.

Take `CC(C)NC(=O)NC(=O)C(C)N1CCN(C2CCN(C(C)C)CC2)CC1` (stereo unspecified): the cytotoxicity at 10 µM was -15.5%.

Regarding `COCCC(=O)N1CCC2(CC1)CC(c1ccccc1)CN(C)C2` (stereo unspecified), the cytotoxicity at 10 µM is -14.4%.

Take `COc1cccc(CN(C)C(=O)CSc2ccc3c(c2)OCCO3)c1`: the cytotoxicity at 10 µM was -7.97%.

As to `COCCN1CCC(CNC(=O)C2(c3cccc(C)c3)CC2)CC1`, the cytotoxicity at 10 µM is -1.88%.

With `CCn1cnnc1CCNC(=O)C(C)(C)c1cccc(Cl)c1`, the cytotoxicity at 10 µM is 7.76%.

On to `CO[C@H]1CN(Cc2cccc(C#N)c2)[C@@H]2COC[C@H]12`, for which the cytotoxicity at 10 µM was -5.77%.

Regarding `O=C(O)c1cnc(OCC2CC2)c(Br)c1`, the cytotoxicity at 10 µM worked out at 9.38%.

In the case of `CCC(C(=O)NCc1csc(N2CCOCC2)n1)n1cccn1` (stereo unspecified), the cytotoxicity at 10 µM is -2.88%.

For the compound `CCCN1CCC(CC(=O)NCCc2nc(C)cc(C)n2)CC1`, the cytotoxicity at 10 µM was -13.7%.

`Cc1oncc1C(=O)NCc1cc(=O)n2c(n1)CN(C(C)C)CCC2`: the cytotoxicity at 10 µM was 2.45%.

Take `CCN1CCN(C2CCN(C(C(N)=O)c3ccc(F)cc3)CC2)C1=O` (stereo unspecified): the cytotoxicity at 10 µM was -20%.

Regarding `Cc1cc(NCC(=O)NCC(F)(F)F)nc(-c2ccncc2)n1`, the cytotoxicity at 10 µM was 6.45%.

As for `CC(C)N(C)C(=O)C1=NOC2(CCN(C(=O)c3cccn3C)C2)C1` (stereo unspecified), the cytotoxicity at 10 µM is -122%.

Regarding `Cc1[nH]c2c(C)ccc(C)c2c1CC(=O)NC1CCCNC1=O` (stereo unspecified), the cytotoxicity at 10 µM was -0.274%.

Consider `CN(C)CCN1CCO[C@@H]2CN(C(=O)c3cccs3)CC[C@@H]2C1`, for which the cytotoxicity at 10 µM turned out to be 1.34%.

Turning to `CC(C)OCCC(=O)Nc1c(-c2ccc(F)cc2)ncn1C`, the cytotoxicity at 10 µM is -3.41%.

In the case of `COc1ccc(F)cc1C(=O)N1C[C@H]2CC(OC)C[C@H]2C1` (stereo partly specified), the cytotoxicity at 10 µM is -2.19%.

`CN(C)S(=O)(=O)N1CCC(Oc2cnccn2)CC1`: the cytotoxicity at 10 µM was determined as 1.65%.

Turning to `Cn1cc(C2=NOC(C(=O)NC3(c4ccccc4F)CCCC3)C2)cn1` (stereo unspecified), the cytotoxicity at 10 µM is -0.269%.

Consider `Cc1cc(C2CCCN2C(=O)c2ccc(OCC(N)=O)cc2)no1` (stereo unspecified), for which the cytotoxicity at 10 µM was -43.9%.

On to `COc1ccc(CN2CCC3(CC2)CC(c2cccnc2)CO3)cc1` (stereo unspecified), for which the cytotoxicity at 10 µM was -0.259%.

In the case of `CC(C)(O)c1cn(C2CCN(c3ncccc3Cl)CC2)nn1`, the cytotoxicity at 10 µM was -46.4%.

Take `O=C(NCc1cccc(F)c1)Nc1ccn(CCN2CCOCC2)n1`: the cytotoxicity at 10 µM was -8.45%.

Consider `O=C1C(NS(=O)(=O)c2cc(F)cc(F)c2)CCN1Cc1ccccc1` (stereo unspecified), for which the cytotoxicity at 10 µM is -10%.

Take `CN(C)Cc1cc(=O)n2c(n1)CN(S(=O)(=O)C1CC1)CCC2`: the cytotoxicity at 10 µM was found to be 4.53%.

Turning to `CCc1nnc2n1CCN(CC(=O)Nc1cc(C)on1)C2`, the cytotoxicity at 10 µM came out at 5.18%.

Regarding `O=C(c1nnn(-c2ccc(C(F)(F)F)cc2)n1)N1CCC(O)CC1`, the cytotoxicity at 10 µM is -4.52%.

With `c1ccc(CN2Cc3nccn3CC(Cn3cncn3)C2)nc1` (stereo unspecified), the cytotoxicity at 10 µM was -141%.

With `CCS(=O)(=O)N1CCc2ccc(NC(=O)NCc3ccccc3)cc21`, the cytotoxicity at 10 µM turned out to be 10.9%.

Consider `CCC(c1ccc(F)cc1F)N1CCN(CCO)CC1` (stereo unspecified), for which the cytotoxicity at 10 µM was -4.34%.

As to `CN(C(=O)c1ccccn1)c1nnc(C2CCOC2)s1` (stereo unspecified), the cytotoxicity at 10 µM stood at 0.07%.

For `Cc1cc(CNC(=O)[C@H]2CCCCN2C(=O)OC(C)(C)C)on1`, the cytotoxicity at 10 µM was -0.82%.

On to `O=C(c1cnc(C2CC2)nc1O)N1CCN(Cc2ccccc2F)CC1`, for which the cytotoxicity at 10 µM is -1.83%.

On to `Cc1cc(C[S+]([O-])Cc2ccccc2F)no1` (stereo unspecified), for which the cytotoxicity at 10 µM was -3.71%.

Take `COc1ccccc1CNC(=O)COc1c(C)n(C)ccc1=O`: the cytotoxicity at 10 µM was -41.4%.

Turning to `COc1cncc(N2CCN(Cc3ccncc3Cl)CC2)n1`, the cytotoxicity at 10 µM was found to be 1.66%.

As for `COc1nccnc1N1CCN(Cc2ccc(F)cc2)C(=O)C1`, the cytotoxicity at 10 µM turned out to be 1.27%.

For `O=C(c1ccccc1Cl)N1CCN(CCc2ccccn2)CC1`, the cytotoxicity at 10 µM amounted to 5.75%.

`CN1CC(c2ccccc2)CC12CCN(C(=O)c1ccc(F)cc1)CC2` (stereo unspecified): the cytotoxicity at 10 µM is -12.1%.

These data come from ChEMBL document CHEMBL4513216, “Probing the Open Global Health Chemical Diversity Library for Multistage-Active Starting Points for Next-Generation Antimalarials” (ACS Infect Dis, 2020).
